From ChEMBL document CHEMBL4627400, “Discovery of Dihydropyrrolo[1,2-a]pyrazin-3(4H)-one-Based Second-Generation GluN2C- and GluN2D-Selective Positive Allosteric Modulators (PAMs) of the N-Methyl-d-Aspartate (NMDA) Receptor” (J Med Chem, 2020) come the findings set out here.

In brackets after ≈: the same amount, converted by molar mass. A value given as a limit tells only on which side of the number the result lay.

A short description of data set [1]: Aqueous solubility of the compound at pH 7.4 after 30 mins by nephelometric analysis. The class given is physicochemical. Conditions: buffer; call rule not given here.
Data set [2] deals with T1, Glutamate NMDA receptor; Grin1/Grin2c (Rattus norvegicus) (UniProt P35439+Q00961). Kind of data set: Positive allosteric modulation of recombinant rat GluN1a/GluN2C receptor expressed in Xenopus laevis oocytes assessed as increase in glycine/L-glutamate-induced channel current at 30 uM by two-electrode voltage clamp method relative to control. The class given is cell-based. A digest of the protocol: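 Oocytes expressing rat GluN1/GluN2C or GluN2D, held at −40 mV in HEPES-buffered Ba2+ solution, pH 7.4, 23 °C. Current given as percent of agonist-alone response. Doubling concentration is the concentration giving 2-fold response; reported as […] log. 6–19 oocytes from 2–3 frogs.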

Data set [3] has as its target T2, Ionotropic glutamate receptor NMDA 1/2D (Rattus norvegicus) (UniProt P35439+Q62645). Put plainly: Positive allosteric modulation of recombinant rat GluN1a/GluN2D receptor expressed in Xenopus laevis oocytes assessed as increase in glycine/L-glutamate-induced channel current at 30 uM by two-electrode voltage clamp method relative to control. It counts as cell-based. An outline of the steps: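 Oocytes expressing rat GluN1/GluN2C or GluN2D, held at −40 mV in HEPES-buffered Ba2+ solution, pH 7.4, 23 °C. […] Current given as percent of agonist-alone response. […] Doubling concentration is the concentration giving 2-fold response; reported as […] log. 6–19 oocytes from 2–3 frogs.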
A general note: In two-electrode clamp one electrode senses voltage and the other passes current.

The target in data set [4] is T3, Glutamate NMDA receptor; Grin1/Grin2a (Rattus norvegicus, UniProt P35439+Q00959). Put plainly: Positive allosteric modulation of recombinant rat GluN1a/GluN2A receptor expressed in Xenopus laevis oocytes assessed as change in 30 to 100 uM glycine/3 uM L-glutamate-induced channel current at 30 uM by two-electrode voltage clamp method (reference value: 46 +/- 5%). It counts as cell-based.
T3 sequence (Q00959 whole entry, other chains not shown): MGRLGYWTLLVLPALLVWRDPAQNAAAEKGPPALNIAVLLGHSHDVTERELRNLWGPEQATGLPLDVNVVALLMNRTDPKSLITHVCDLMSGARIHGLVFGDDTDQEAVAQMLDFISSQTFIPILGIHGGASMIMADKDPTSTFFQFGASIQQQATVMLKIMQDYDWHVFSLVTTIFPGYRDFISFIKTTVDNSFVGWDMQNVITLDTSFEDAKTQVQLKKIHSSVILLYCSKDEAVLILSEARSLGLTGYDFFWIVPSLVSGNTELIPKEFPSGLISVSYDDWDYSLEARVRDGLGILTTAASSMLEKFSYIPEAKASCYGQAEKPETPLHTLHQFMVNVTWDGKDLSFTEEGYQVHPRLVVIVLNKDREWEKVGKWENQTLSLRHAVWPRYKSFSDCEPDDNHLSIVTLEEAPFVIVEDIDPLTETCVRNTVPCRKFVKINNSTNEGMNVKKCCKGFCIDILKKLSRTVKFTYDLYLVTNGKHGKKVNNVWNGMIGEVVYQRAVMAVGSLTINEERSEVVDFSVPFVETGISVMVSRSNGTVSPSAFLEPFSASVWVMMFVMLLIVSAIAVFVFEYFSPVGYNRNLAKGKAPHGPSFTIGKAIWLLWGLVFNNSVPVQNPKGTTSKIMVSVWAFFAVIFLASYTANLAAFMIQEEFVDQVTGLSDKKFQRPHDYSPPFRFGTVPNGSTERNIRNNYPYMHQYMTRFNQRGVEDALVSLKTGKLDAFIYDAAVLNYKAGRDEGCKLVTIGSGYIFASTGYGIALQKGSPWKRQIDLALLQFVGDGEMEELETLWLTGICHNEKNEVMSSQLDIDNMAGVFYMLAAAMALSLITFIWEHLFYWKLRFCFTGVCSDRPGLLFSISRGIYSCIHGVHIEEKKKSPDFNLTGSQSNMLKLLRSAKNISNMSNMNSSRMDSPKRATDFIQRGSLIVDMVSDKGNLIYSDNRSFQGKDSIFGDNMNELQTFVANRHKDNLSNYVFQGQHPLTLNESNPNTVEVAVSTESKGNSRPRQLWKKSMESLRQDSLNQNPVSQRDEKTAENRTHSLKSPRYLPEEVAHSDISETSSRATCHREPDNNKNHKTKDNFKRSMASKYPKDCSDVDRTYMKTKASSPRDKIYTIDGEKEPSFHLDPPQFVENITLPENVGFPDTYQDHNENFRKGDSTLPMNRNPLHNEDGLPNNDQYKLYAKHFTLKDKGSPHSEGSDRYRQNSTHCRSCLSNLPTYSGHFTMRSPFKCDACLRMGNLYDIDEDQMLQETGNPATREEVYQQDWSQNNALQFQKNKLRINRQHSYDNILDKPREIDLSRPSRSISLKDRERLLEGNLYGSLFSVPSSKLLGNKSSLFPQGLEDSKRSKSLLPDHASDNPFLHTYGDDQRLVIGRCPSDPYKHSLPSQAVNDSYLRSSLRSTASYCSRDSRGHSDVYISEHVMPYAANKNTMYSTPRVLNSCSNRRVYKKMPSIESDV

For data set [5], the target named is T4, Glutamate NMDA receptor; Grin1/Grin2b (Rattus norvegicus, UniProt P35439+Q00960). Kind of data set: Positive allosteric modulation of recombinant rat GluN1a/GluN2B receptor expressed in Xenopus laevis oocytes assessed as change in 30 to 100 uM glycine/3 uM L-glutamate-induced channel current at 30 uM by two-electrode voltage clamp method (reference value: 79 +/- 1%). The class given is cell-based. Conditions: read-out: %max.
T4 sequence (Q00960 whole entry, other chains not shown): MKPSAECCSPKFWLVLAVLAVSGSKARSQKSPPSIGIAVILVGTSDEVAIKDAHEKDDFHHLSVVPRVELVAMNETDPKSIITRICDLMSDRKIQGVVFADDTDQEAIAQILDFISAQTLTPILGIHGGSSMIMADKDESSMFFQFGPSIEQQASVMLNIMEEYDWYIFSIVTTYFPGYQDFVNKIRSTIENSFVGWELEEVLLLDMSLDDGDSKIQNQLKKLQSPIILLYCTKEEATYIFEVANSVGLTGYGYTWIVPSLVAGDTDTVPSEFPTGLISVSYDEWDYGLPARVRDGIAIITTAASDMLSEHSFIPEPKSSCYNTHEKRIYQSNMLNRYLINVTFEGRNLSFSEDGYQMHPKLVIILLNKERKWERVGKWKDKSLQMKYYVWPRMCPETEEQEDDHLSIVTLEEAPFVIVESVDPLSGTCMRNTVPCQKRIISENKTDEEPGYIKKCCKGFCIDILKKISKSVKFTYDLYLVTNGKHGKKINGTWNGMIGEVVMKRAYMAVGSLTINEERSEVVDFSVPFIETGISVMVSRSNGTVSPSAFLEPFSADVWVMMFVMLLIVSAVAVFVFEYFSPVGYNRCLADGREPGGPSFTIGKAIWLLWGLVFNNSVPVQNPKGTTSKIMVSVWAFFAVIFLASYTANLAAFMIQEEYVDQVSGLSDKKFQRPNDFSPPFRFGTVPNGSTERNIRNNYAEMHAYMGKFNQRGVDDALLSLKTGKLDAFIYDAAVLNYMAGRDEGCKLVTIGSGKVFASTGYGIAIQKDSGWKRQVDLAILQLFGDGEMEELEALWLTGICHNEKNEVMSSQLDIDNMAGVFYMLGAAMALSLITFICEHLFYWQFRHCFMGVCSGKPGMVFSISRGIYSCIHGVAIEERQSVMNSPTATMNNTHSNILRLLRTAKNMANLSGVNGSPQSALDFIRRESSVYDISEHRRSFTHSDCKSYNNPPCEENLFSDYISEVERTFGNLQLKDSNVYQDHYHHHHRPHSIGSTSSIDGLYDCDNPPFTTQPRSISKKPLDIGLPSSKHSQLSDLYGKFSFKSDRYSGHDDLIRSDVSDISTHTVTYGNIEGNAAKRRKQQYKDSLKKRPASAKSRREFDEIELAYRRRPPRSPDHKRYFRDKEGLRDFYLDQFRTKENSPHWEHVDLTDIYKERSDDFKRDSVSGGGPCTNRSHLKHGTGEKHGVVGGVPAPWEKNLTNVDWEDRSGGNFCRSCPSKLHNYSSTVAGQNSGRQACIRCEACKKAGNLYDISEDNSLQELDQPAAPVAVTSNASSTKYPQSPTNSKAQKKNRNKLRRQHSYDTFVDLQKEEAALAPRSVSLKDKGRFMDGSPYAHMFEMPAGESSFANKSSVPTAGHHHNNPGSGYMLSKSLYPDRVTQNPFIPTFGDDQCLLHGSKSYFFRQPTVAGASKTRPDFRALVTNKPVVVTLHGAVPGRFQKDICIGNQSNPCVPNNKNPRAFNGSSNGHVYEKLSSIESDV

Data set [6] deals with T1, Glutamate NMDA receptor; Grin1/Grin2c (Rattus norvegicus). Kind of data set: Positive allosteric modulation of recombinant rat GluN1a/GluN2C receptor expressed in Xenopus laevis oocytes assessed as change in […]/0.3 uM L-glutamate-induced channel current at 30 uM by two-electrode voltage clamp method (reference value: 19 +/- 3%). The class given is cell-based. An outline of the steps:
(§1)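 Oocytes expressing rat GluN1/GluN2C or GluN1/GluN2D, TEVC at −40 mV, pH 7.4, 23 °C. […] 30 μM glycine in all solutions per footnote. Vehicle versus drug compared by paired t-test; mean ± SEM.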

In data set [7] the target is T2, Ionotropic glutamate receptor NMDA 1/2D (Rattus norvegicus). Put plainly: Positive allosteric modulation of recombinant rat GluN1a/GluN2D receptor expressed in Xenopus laevis oocytes assessed as change in […]/0.3 uM L-glutamate-induced channel current at 30 uM by two-electrode voltage clamp method (reference value: 29 +/- 2%). It counts as cell-based. An outline of the steps:
as §1

Data set [8] shares this target. Put plainly: Positive allosteric modulation of recombinant rat GluN1a/GluN2D receptor expressed in Xenopus laevis oocytes assessed as increase in 10 uM glycine/L-glutamate-induced channel current at 30 uM in presence of NMDAR antagonist DL-APV by two-electrode voltage clamp method relative to control. The class given is cell-based. A digest of the protocol:
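GluN1/GluN2D oocytes, TEVC at −40 mV. 30 μM compound applied with 10 μM glycine plus 50 μM DL-APV (glutamate-site antagonist).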

Data set [9] shares this target. Put plainly: Positive allosteric modulation of recombinant rat GluN1a/GluN2D receptor expressed in Xenopus laevis oocytes assessed as increase in glycine/10 uM L-glutamate-induced channel current at 30 uM in presence of NMDAR antagonist 7-CKA by two-electrode voltage clamp method relative to control. It counts as cell-based.
Data set [10] has as its target Glutamate NMDA receptor; Grin1/Grin2c (Rattus norvegicus, UniProt P35439+Q00961).
Data set [11] deals with Ionotropic glutamate receptor NMDA 1/2D (Rattus norvegicus, UniProt P35439+Q62645).
The nature of data set [12]: Fraction unbound in rat plasma at 1 uM measured after 60 mins by equilibrium dialysis based LC/MS/MS analysis. The class given is ADME, cell-free.
Data set [13] is described as follows: Cmax in C57Bl/6 mouse at 20 mg/kg, ip by LC/MS/MS analysis. Details: dose 20 mg/kg, route intraperitoneal. The following applies: in vivo. The class given is ADME, organism-based.
Data set [14] in a line: Half life in C57Bl/6 mouse at 20 mg/kg, ip by LC/MS/MS analysis. It counts as ADME, organism-based. The following applies: in vivo.
The nature of data set [15]: Ratio of drug level in brain to plasma in C57Bl/6 mouse at 20 mg/kg, ip by LC/MS/MS analysis. It counts as ADME, organism-based. Conditions: read-out: BPR.
Data set [16] is described as follows: Protein binding in rat plasma at 1 uM measured after 60 mins by equilibrium dialysis based LC/MS/MS analysis. It counts as ADME, cell-free. Conditions: read-out: PPB (converted). In general terms: Equilibrium dialysis compares concentrations on both sides of a semipermeable membrane.
Data set [17] is described as follows: Cmax in C57Bl/6 mouse at 10 mg/kg, ip by LC/MS/MS analysis. The class given is ADME, organism-based. Details: dose 10 mg/kg, route intraperitoneal. The following applies: in vivo. A digest of the protocol:
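Male fed C57BL/6 mice, 6–8 weeks, given 10 mg/kg i.p. (1 mg/mL, 10 mL/kg) in 50% PEG400/water. […] Samples protein-precipitated with acetonitrile, brain homogenised 1:4 in water, quantified by LC-MS/MS with verapamil internal standard.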

Data set [18] can be described thus: Half life in C57Bl/6 mouse at 10 mg/kg, ip by LC/MS/MS analysis. Conditions: in vivo. The class given is ADME, organism-based. A digest of the protocol: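 Male, fed C57BL/6 mice (6–8 weeks) got a single i.p. dose of 10 mg/kg (1 mg/mL) in 50% PEG400/water. […] Brain was homogenized 1:4 in water. Samples were acetonitrile-precipitated and measured by LC-MS/MS against a verapamil internal standard. Brain:plasma was reported from AUClast.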

Data set [19] is described as follows: Drug level in C57Bl/6 mouse brain at 10 mg/kg, ip measured at 0.25 hrs by LC/MS/MS analysis. The following applies: read-out: Drug uptake. It counts as ADME, organism-based. A digest of the protocol: (§2)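 Fed male mice, 6–8 weeks old, n = 15, 3 per time point. Dosed ip at 10 mg/kg (1 mg/mL) in 50% PEG400/water. […] Brain homogenized 1:4 in water. Samples acetonitrile-precipitated and quantified by LC-MS/MS with verapamil as internal standard.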

The nature of data set [20]: Drug level in C57Bl/6 mouse plasma at 10 mg/kg, ip measured at 0.25 hrs by LC/MS/MS analysis. The class given is ADME, organism-based. An outline of the steps:
as §2

Data set [21] has as its target T3, Glutamate NMDA receptor; Grin1/Grin2a. Put plainly: Positive allosteric modulation of recombinant rat GluN1a/GluN2A receptor expressed in Xenopus laevis oocytes assessed as increase in glycine/L-glutamate-induced channel current at 10 to 30 uM by two-electrode voltage clamp method relative to control. The class given is cell-based. A digest of the protocol: (§3)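 TEVC at −40 mV, 23 °C, in 90 NaCl/1 KCl/0.5 BaCl/0.005 EDTA/10 HEPES (mM), pH 7.4. Oocytes expressed rat GluN1/GluN2A or GluN1/GluN2B. […] Some GluN2A oocytes were BAPTA-loaded. 4–17 oocytes from 1–3 frogs.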

In data set [22] the target is T4, Glutamate NMDA receptor; Grin1/Grin2b. Put plainly: Positive allosteric modulation of recombinant rat GluN1a/GluN2B receptor expressed in Xenopus laevis oocytes assessed as increase in glycine/L-glutamate-induced channel current at 10 to 30 uM by two-electrode voltage clamp method relative to control. The class given is cell-based. A digest of the protocol:
as §3

In data set [1], `COc1ccc(OC[C@H]2c3cccn3CC(=O)N2Cc2cccc(F)c2)cc1` displayed a solubility (kinetic) at 0.5 h of 74 µM (≈ 28.2 µg/mL). The %max in data set [2] stood at 410%; in data set [3], 390%; in data set [4] it was 53%; in data set [6] it was 48%; in data set [7], 55%. Moreover, the activity at 30 µM in [5] stood at 77%. Besides, the Activity in data set [8] was 2.5%; in data set [9], 0.4%. Further, the EC50 in data set [10] and in data set [11] was 3.16 µM in each case.

For `COc1ccc(OCC2c3cc(OC)c(OC)cc3CCN2C(=O)c2cccc(Cl)c2)cc1` (stereo not given), the %max amounted to 230% in data set [2] and 220% in [3]. Besides, the fraction unbound at 1 h, 1 µM in data set [12] is less than 0.0001; in data set [16] it was less than 0.001. This compound registered a Cmax in data set [13] of 2160 nM. The same compound gave a half-life in [14] of 1.35 h. The Kp in [15] is 6.7.

Turning to `COc1ccc(OCC2c3cccn3CC(=O)N2Cc2cccc(F)c2)cc1` (stereo not given), in [1], the solubility (kinetic) at 0.5 h stood at 74 µM (≈ 28.2 µg/mL). Also, the %max in data set [2] and in data set [3] was 350% each time. This compound gave a Cmax in data set [17] of 1830 nM. The same compound came in with a t1/2 in [18] of 1.07 h. The concentration at 0.25 h in [19] was found to be 2500 nM; in data set [20] it was 1830 nM. Also, the fraction unbound at 1 h, 1 µM in [16] was 0.013. The Activity entry in [21] and in data set [22] was “Not Active” each time. Further, the EC50 in data set [10] and in [11] was 3.16 µM each time.

As a reminder, the solubility (kinetic) is the concentration staying in solution when a stock, usually in DMSO, is diluted into the medium. What is called EC50 is the concentration needed to bring the measured effect to its halfway point. Usually Cmax stands for the highest concentration seen after dosing. As usually defined, the half-life is how long it takes for the measured level to halve. Higher therefore signals slow decline.
